Experimental data reported in ChEMBL document CHEMBL3813688, “Synthesis, antitumor activity and mechanism of action of novel 1,3-thiazole derivatives containing hydrazide-hydrazone and carboxamide moiety” (Bioorg Med Chem Lett, 2016).
≈ marks a conversion by molar mass, not a printed value.

Columns and labels:
MCF7 [1] = experiment: Cytotoxicity against human MCF7 cells assessed as cell growth inhibition after 72 hrs by MTT assay; type: functional, cell-based; conditions: MCF7, 72 h
Method in brief: (§1)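 MTT growth assay in human cancer lines (MCF-7, HepG2, BGC-823, HeLa, A549), 72 h after treatment; 5-fluorouracil as reference. IC50 (μg/mL) taken as concentration giving 50% growth inhibition versus untreated control.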

A549 [2] = experiment: Cytotoxicity against human A549 cells assessed as cell growth inhibition at 20 ug/ml after 72 hrs by MTT assay; type: functional; conditions: A549, 72 h, read-out: GI
A549 [3] = experiment: Cytotoxicity against human A549 cells assessed as cell growth inhibition after 72 hrs by MTT assay; type: functional, cell-based; conditions: A549, 72 h; method in brief: as §1
HeLa [4] = experiment: Cytotoxicity against human HeLa cells assessed as cell growth inhibition at 20 ug/ml after 72 hrs by MTT assay; type: functional; conditions: read-out: GI
[5] = Cytotoxicity against human BCG823 cells assessed as cell growth inhibition after 72 hrs by MTT assay; type: functional, cell-based; conditions: BCG823, 72 h; method in brief: as §1
[6] = Cytotoxicity against human BCG823 cells assessed as cell growth inhibition at 20 ug/ml after 72 hrs by MTT assay; type: functional; conditions: BCG823, 72 h, read-out: GI
HepG2 [7] = experiment: Cytotoxicity against human HepG2 cells assessed as cell growth inhibition after 72 hrs by MTT assay; type: functional, cell-based; conditions: HepG2, 72 h; method in brief: as §1
HeLa [8] = experiment: Cytotoxicity against human HeLa cells assessed as cell growth inhibition after 72 hrs by MTT assay; type: functional, cell-based; method in brief: as §1
HepG2 [9] = experiment: Cytotoxicity against human HepG2 cells assessed as cell growth inhibition at 20 ug/ml after 72 hrs by MTT assay; type: functional; conditions: HepG2, 72 h, read-out: GI
[10] = system: MCF-7, HepG2, BGC-823, HeLa, A549 cancer cell lines (Homo sapiens); experiment: Cytotoxicity against human MCF-7, HepG2, BGC-823, HeLa and A549 cells assessed as cell growth inhibition at 20 ug/ml after 72 hrs by MTT assay; conditions: read-out: GI
MCF7 [11] = experiment: Cytotoxicity against human MCF7 cells assessed as cell growth inhibition at 20 ug/ml after 72 hrs by MTT assay; type: functional; conditions: MCF7, 72 h, read-out: GI
HepG2 [12] = experiment: Induction of apoptosis in human HepG2 cells assessed as viable cells at 1.82 ug/ml after 24 to 48 hrs by Annexin V-FITC/propidium iodide staining based flow cytometry (reference value: 95.6 %); type: functional; conditions: read-out: Activity
HepG2 [13] = experiment: Induction of apoptosis in human HepG2 cells assessed as early apoptotic cells at 3.64 ug/ml after 24 to 48 hrs by Annexin V-FITC/propidium iodide staining based flow cytometry (reference value: 2.5 %); type: functional
HepG2 [14] = experiment: Induction of apoptosis in human HepG2 cells assessed as necrotic cells at 3.64 ug/ml after 24 to 48 hrs by Annexin V-FITC/propidium iodide staining based flow cytometry (reference value: 1.8 %); type: functional
HepG2 [15] = experiment: Induction of apoptosis in human HepG2 cells assessed as early apoptotic cells at 1.82 ug/ml after 24 to 48 hrs by Annexin V-FITC/propidium iodide staining based flow cytometry (reference value: 2.5 %); type: functional
HepG2 [16] = experiment: Induction of apoptosis in human HepG2 cells assessed as late apoptotic cells at 3.64 ug/ml after 24 to 48 hrs by Annexin V-FITC/propidium iodide staining based flow cytometry (reference value: 0.1 %); type: functional
HepG2 [17] = experiment: Induction of apoptosis in human HepG2 cells assessed as viable cells at 3.64 ug/ml after 24 to 48 hrs by Annexin V-FITC/propidium iodide staining based flow cytometry (reference value: 95.6 %); type: functional; conditions: read-out: Activity
[18] = Cytotoxicity against human HL7702 cells assessed as cell growth inhibition after 72 hrs by MTT assay; type: cell-based; conditions: L02, 72 h
HepG2 [19] = experiment: Induction of apoptosis in human HepG2 cells assessed as late apoptotic cells at 1.82 ug/ml after 24 to 48 hrs by Annexin V-FITC/propidium iodide staining based flow cytometry (reference value: 0.1 %); type: functional
HepG2 [20] = experiment: Induction of apoptosis in human HepG2 cells assessed as necrotic cells at 1.82 ug/ml after 24 to 48 hrs by Annexin V-FITC/propidium iodide staining based flow cytometry (reference value: 1.8 %); type: functional

Row | SMILES | IC50 (MCF7 [1]) [µg/mL] | inhibition of growth at 20 µg/mL (A549 [2]) [%] | IC50 (A549 [3]) [µg/mL] | inhibition of growth at 20 µg/mL (HeLa [4]) [%] | IC50 [5] [µg/mL] | inhibition of growth at 20 µg/mL [6] [%] | IC50 (HepG2 [7]) [µg/mL] | IC50 (HeLa [8]) [µg/mL] | inhibition of growth at 20 µg/mL (HepG2 [9]) [%] | inhibition at 72 h, 20 ug/ml [10] [%] | inhibition of growth at 20 µg/mL (MCF7 [11]) [%] | viability at 1.82 µg/mL (HepG2 [12]) [%] | Activity (HepG2 [13]) [%] | Activity (HepG2 [14]) [%] | Activity (HepG2 [15]) [%] | Activity (HepG2 [16]) [%] | viability at 3.64 µg/mL (HepG2 [17]) [%] | IC50 [18] [µg/mL] | Activity (HepG2 [19]) [%] | Activity (HepG2 [20]) [%]
1 | CNc1nc(C)c(C(=O)N/N=C/c2ccccc2C(F)(F)F)s1 | > 100 | < 30 | > 100 | < 30 | > 100 | < 30 | > 100 | > 100 | < 30 | < 30 | < 30 |  |  |  |  |  |  |  |  | 
2 | CNc1nc(C)c(C(=O)N/N=C/c2cc(C(F)(F)F)cc(C(F)(F)F)c2)s1 | > 100 | < 30 | > 100 | < 30 | > 100 | < 30 | > 100 | > 100 | < 30 | < 30 | < 30 |  |  |  |  |  |  |  |  | 
3 | CNc1nc(C(F)(F)F)c(C(=O)N/N=C/c2cccc(C(F)(F)F)c2)s1 | > 100 | < 30 | > 100 | < 30 | > 100 | < 30 | > 100 | > 100 | < 30 | < 30 | < 30 |  |  |  |  |  |  |  |  | 
4 | CNc1nc(C)c(C(=O)N/N=C/c2cccc(C(F)(F)F)c2)s1 | > 100 | < 30 | > 100 | < 30 | > 100 | < 30 | > 100 | > 100 | < 30 | < 30 | < 30 |  |  |  |  |  |  |  |  | 
5 | CNc1nc(C(F)(F)F)c(C(=O)N/N=C/c2ccc(C(F)(F)F)cc2)s1 | > 100 | < 30 | > 100 | < 30 | > 100 | < 30 | > 100 | > 100 | < 30 | < 30 | < 30 |  |  |  |  |  |  |  |  | 
6 | CNc1nc(C(F)(F)F)c(C(=O)N/N=C/c2ccccc2C(F)(F)F)s1 | > 100 | < 30 | > 100 | < 30 | > 100 | < 30 | > 100 | > 100 | < 30 | < 30 | < 30 |  |  |  |  |  |  |  |  | 
7 | CN(C(=O)NC(=O)c1ccc(C(F)(F)F)cc1)c1nc(C(F)(F)F)c(C(=O)N/N=C/c2ccccc2C(F)(F)F)s1 | 2.21 (≈ 3.61 µM) |  | 6.68 (≈ 10.9 µM) |  | 2.53 (≈ 4.14 µM) |  | 3.64 (≈ 5.95 µM) | 3.76 (≈ 6.15 µM) |  |  |  | 91.5 | 18.6 | 3.2 | 7.8 | 0.3 | 77.9 | 12.4 (≈ 20.3 µM) | 0.4 | 0.3
8 | CN(C(=O)NC(=O)c1ccc(F)c(F)c1)c1nc(C(F)(F)F)c(C(=O)N/N=C/c2ccc(C(F)(F)F)cc2)s1 | 5.93 (≈ 10.2 µM) |  | 6.07 (≈ 10.5 µM) |  | 3.85 (≈ 6.64 µM) |  | 6.26 (≈ 10.8 µM) | 5.1 (≈ 8.8 µM) |  |  |  |  |  |  |  |  |  | 13.2 (≈ 22.9 µM) |  | 
9 | CN(C(=O)NC(=O)c1ccc(C(F)(F)F)cc1)c1nc(C(F)(F)F)c(C(=O)N/N=C/c2cccc(C(F)(F)F)c2)s1 | 8.95 (≈ 14.6 µM) |  | 6.66 (≈ 10.9 µM) |  | 1.84 (≈ 3.01 µM) |  | 7.95 (≈ 13 µM) | 6.2 (≈ 10.1 µM) |  |  |  |  |  |  |  |  |  | 18 (≈ 29.4 µM) |  | 
10 | CN(C(=O)NC(=O)c1ccc(F)c(F)c1)c1nc(C(F)(F)F)c(C(=O)N/N=C/c2cccc(C(F)(F)F)c2)s1 | 4.15 (≈ 7.16 µM) |  | 6.52 (≈ 11.3 µM) |  | 4.46 (≈ 7.7 µM) |  | 5.6 (≈ 9.66 µM) | 4.21 (≈ 7.27 µM) |  |  |  |  |  |  |  |  |  | 23.5 (≈ 40.5 µM) |  | 
11 | CN(C(=O)NC(=O)c1ccc(F)c(F)c1)c1nc(C(F)(F)F)c(C(=O)N/N=C/c2cc(C(F)(F)F)cc(C(F)(F)F)c2)s1 | 2.61 (≈ 4.03 µM) |  | 5.47 (≈ 8.45 µM) |  | 3.51 (≈ 5.42 µM) |  | 5.47 (≈ 8.45 µM) | 4.45 (≈ 6.87 µM) |  |  |  |  |  |  |  |  |  | 20.1 (≈ 31 µM) |  | 
12 | CNc1nc(C(F)(F)F)c(C(=O)N/N=C/c2cc(C(F)(F)F)cc(C(F)(F)F)c2)s1 | > 100 | < 30 | > 100 | < 30 | > 100 | < 30 | > 100 | > 100 | < 30 | < 30 | < 30 |  |  |  |  |  |  |  |  | 
13 | CNc1nc(C)c(C(=O)N/N=C/c2ccc(C(F)(F)F)cc2)s1 | > 100 | < 30 | > 100 | < 30 | > 100 | < 30 | > 100 | > 100 | < 30 | < 30 | < 30 |  |  |  |  |  |  |  |  | 
14 | O=c1[nH]cc(F)c(=O)[nH]1 [FLUOROURACIL] | 10.8 (≈ 83 µM) |  | 10.5 (≈ 80.7 µM) |  | 10.9 (≈ 83.7 µM) |  |  | 10.7 (≈ 82.4 µM) |  |  |  |  |  |  |  |  |  | 14.5 (≈ 112 µM) |  | 
